In ChEMBL document CHEMBL1687785, “ampG gene of Pseudomonas aeruginosa and its role in β-lactamase expression” (2010):
Converted amounts (≈) assume the structure as drawn.

Experiments:
Type in all cases: functional
[1] = test system: Pseudomonas aeruginosa; test: Antimicrobial activity against ampG deficient Pseudomonas aeruginosa PAO1 harboring pUCP24 conferring resistance to gentamycin after 16 to 20 hrs by broth microdilution method
Method in brief: (§1)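 CLSI broth microdilution in Mueller-Hinton broth, serial 2-fold antibiotic dilutions. Inoculum about 10^4 cells per well, taken from starter cultures grown to OD600 0.5. MIC was the lowest antibiotic concentration preventing growth after 16 to 20 h at 37°C. Each MIC was determined in triplicate.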

[2] = test system: Pseudomonas aeruginosa; test: Antimicrobial activity against ampG deficient Pseudomonas aeruginosa PAK after 16 to 20 hrs by broth microdilution method; method in brief: as §1
[3] = test system: Pseudomonas aeruginosa; test: Antimicrobial activity against ampG deficient Pseudomonas aeruginosa PAO1 harboring pZY0901 conferring resistance to gentamycin after 16 to 20 hrs by broth microdilution method in presence of 120 uM carbonyl cyanide m-chlorophenyl-hydrazone
Method in brief: (§2)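 CLSI broth microdilution in Mueller-Hinton broth with serial antibiotic dilutions. CCCP was added from a 10 mM DMSO stock to 120 μM final, then the bacterial culture was added as inoculum (about 10^4 cells from OD600 0.5 starter cultures). MIC was the lowest concentration preventing growth after 16 to 20 h at 37°C, run in triplicate.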

[4] = test system: Pseudomonas aeruginosa; test: Antimicrobial activity against ampD, ampDh2, ampDh3 and ampG deficient Pseudomonas aeruginosa PAO1 harboring pUCP24 conferring resistance to gentamycin after 16 to 20 hrs by broth microdilution method in presence of 120 uM carbonyl cyanide m-chlorophenyl-hydrazone; method in brief: as §2
[5] = test system: Pseudomonas aeruginosa; test: Antimicrobial activity against ampD, ampDh2, ampDh3 and ampGh1 deficient Pseudomonas aeruginosa PAO1 after 16 to 20 hrs by broth microdilution method in presence of 120 uM carbonyl cyanide m-chlorophenyl-hydrazone; method in brief: as §2
[6] = test system: Pseudomonas aeruginosa; test: Antimicrobial activity against Pseudomonas aeruginosa PAO1 after 16 to 20 hrs by broth microdilution method in presence of 120 uM carbonyl cyanide m-chlorophenyl-hydrazone
Method in brief: (§3)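 CLSI broth microdilution in Mueller-Hinton broth with CCCP added from a 10 mM DMSO stock to 120 μM final, alongside 2-fold serial antibiotic dilutions. Inoculum from starter cultures grown to OD600 0.5. MIC is the lowest concentration preventing growth after 16-20 h at 37°C. Triplicate.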

[7] = test system: Pseudomonas aeruginosa; test: Antimicrobial activity against ampD, ampDh2, ampDh3 and ampG deficient Pseudomonas aeruginosa PAO1 after 16 to 20 hrs by broth microdilution method in presence of 120 uM carbonyl cyanide m-chlorophenyl-hydrazone; method in brief: as §2
[8] = test system: Pseudomonas aeruginosa; test: Antimicrobial activity against ampD, ampDh2, ampDh3 and ampGh1 deficient Pseudomonas aeruginosa PAO1 after 16 to 20 hrs by broth microdilution method; method in brief: as §1
[9] = test system: Pseudomonas aeruginosa; test: Antimicrobial activity against ampGh1 deficient Pseudomonas aeruginosa PAK after 16 to 20 hrs by broth microdilution method in presence of 120 uM carbonyl cyanide m-chlorophenyl-hydrazone; method in brief: as §2
[10] = test system: Escherichia coli; test: Antimicrobial activity against tetracycline resistant Escherichia coli SNO301-1 harboring pEC1C carrying ampC, ampR from Enterobacter cloacae after 16 to 20 hrs by broth microdilution method
Method in brief: (§4)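 CLSI broth microdilution: serial 2-fold β-lactam dilutions in Mueller-Hinton broth, inoculum about 10^4 cells from starter cultures at OD600 0.5; MIC read as lowest concentration preventing growth after 16 to 20 h at 37°C; triplicate determinations.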

[11] = test system: Pseudomonas aeruginosa; test: Antimicrobial activity against Pseudomonas aeruginosa PAK after 16 to 20 hrs by broth microdilution method
Method in brief: (§5)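 CLSI broth microdilution: 2-fold serial antibiotic dilutions in Mueller-Hinton broth, inoculated with about 10^4 cells per 100 μl from starter cultures grown to OD600 0.5. MIC is the lowest concentration preventing growth after 16-20 h at 37°C. Triplicate.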

[12] = test system: Escherichia coli; test: Antimicrobial activity against kanamycin resistant Escherichia coli SNO301-1 harboring pEC1C carrying ampC, ampR from Enterobacter cloacae after 16 to 20 hrs by broth microdilution method; method in brief: as §4
[13] = test system: Pseudomonas aeruginosa; test: Antimicrobial activity against ampG deficient Pseudomonas aeruginosa PAO1 harboring pZY0901 conferring resistance to gentamycin after 16 to 20 hrs by broth microdilution method; method in brief: as §1
[14] = test system: Pseudomonas aeruginosa; test: Antimicrobial activity against Pseudomonas aeruginosa PAK after 16 to 20 hrs by broth microdilution method in presence of 120 uM carbonyl cyanide m-chlorophenyl-hydrazone; method in brief: as §3
[15] = test system: Pseudomonas aeruginosa; test: Antimicrobial activity against ampG deficient Pseudomonas aeruginosa PAO1 after 16 to 20 hrs by broth microdilution method in presence of 120 uM carbonyl cyanide m-chlorophenyl-hydrazone; method in brief: as §2
[16] = test system: Pseudomonas aeruginosa; test: Antimicrobial activity against Pseudomonas aeruginosa PAO1 after 16 to 20 hrs by broth microdilution method; method in brief: as §5
[17] = test system: Pseudomonas aeruginosa; test: Antimicrobial activity against ampD, ampDh2, ampDh3 and ampG deficient Pseudomonas aeruginosa PAO1 harboring pZY0901 conferring resistance to gentamycin after 16 to 20 hrs by broth microdilution method; method in brief: as §1
[18] = test system: Pseudomonas aeruginosa; test: Antimicrobial activity against ampG, ampGh1 deficient Pseudomonas aeruginosa PAK after 16 to 20 hrs by broth microdilution method; method in brief: as §1
[19] = test system: Pseudomonas aeruginosa; test: Antimicrobial activity against ampG deficient Pseudomonas aeruginosa PAO1 harboring pUCP24 conferring resistance to gentamycin after 16 to 20 hrs by broth microdilution method in presence of 120 uM carbonyl cyanide m-chlorophenyl-hydrazone; method in brief: as §2
[20] = test system: Pseudomonas aeruginosa; test: Antimicrobial activity against ampG, ampGh1 deficient Pseudomonas aeruginosa PAK after 16 to 20 hrs by broth microdilution method in presence of 120 uM carbonyl cyanide m-chlorophenyl-hydrazone; method in brief: as §2
[21] = test system: Pseudomonas aeruginosa; test: Antimicrobial activity against ampG deficient Pseudomonas aeruginosa PAK harboring pUCP24 conferring resistance to gentamycin after 16 to 20 hrs by broth microdilution method in presence of 120 uM carbonyl cyanide m-chlorophenyl-hydrazone; method in brief: as §2
[22] = test system: Pseudomonas aeruginosa; test: Antimicrobial activity against ampD, […], ampDh2 deficient Pseudomonas aeruginosa PAO1 after 16 to 20 hrs by broth microdilution method; method in brief: as §1
[23] = test system: Pseudomonas aeruginosa; test: Antimicrobial activity against ampD, ampDh2, ampDh3 and ampG deficient Pseudomonas aeruginosa PAO1 harboring pUCP24 conferring resistance to gentamycin after 16 to 20 hrs by broth microdilution method; method in brief: as §1
[24] = test system: Pseudomonas aeruginosa; test: Antimicrobial activity against ampG deficient Pseudomonas aeruginosa PAO1 harboring pZY0908 conferring resistance to gentamycin after 16 to 20 hrs by broth microdilution method; method in brief: as §1
[25] = test system: Pseudomonas aeruginosa; test: Antimicrobial activity against ampD, ampDh2, ampDh3 deficient Pseudomonas aeruginosa PAO1 after 16 to 20 hrs by broth microdilution method in presence of 120 uM carbonyl cyanide m-chlorophenyl-hydrazone; method in brief: as §2
[26] = test system: Pseudomonas aeruginosa; test: Antimicrobial activity against ampG deficient Pseudomonas aeruginosa PAO1 after 16 to 20 hrs by broth microdilution method; method in brief: as §1
[27] = test system: Pseudomonas aeruginosa; test: Antimicrobial activity against ampD, ampDh2, ampDh3 and ampG deficient Pseudomonas aeruginosa PAO1 after 16 to 20 hrs by broth microdilution method; method in brief: as §1
[28] = test system: Pseudomonas aeruginosa; test: Antimicrobial activity against ampD, ampDh2, ampDh3 and ampG deficient Pseudomonas aeruginosa PAO1 harboring pZY0901 conferring resistance to gentamycin after 16 to 20 hrs by broth microdilution method in presence of 120 uM carbonyl cyanide m-chlorophenyl-hydrazone; method in brief: as §2
[29] = test system: Pseudomonas aeruginosa; test: Antimicrobial activity against ampG deficient Pseudomonas aeruginosa PAK harboring pZY0901 conferring resistance to gentamycin after 16 to 20 hrs by broth microdilution method; method in brief: as §1
[30] = test system: Pseudomonas aeruginosa; test: Antimicrobial activity against ampG deficient Pseudomonas aeruginosa PAK harboring pUCP24 conferring resistance to gentamycin after 16 to 20 hrs by broth microdilution method; method in brief: as §1
[31] = test system: Pseudomonas aeruginosa; test: Antimicrobial activity against ampG, ampGh1 deficient Pseudomonas aeruginosa PAO1 after 16 to 20 hrs by broth microdilution method in presence of 120 uM carbonyl cyanide m-chlorophenyl-hydrazone; method in brief: as §2
[32] = test system: Pseudomonas aeruginosa; test: Antimicrobial activity against ampG deficient Pseudomonas aeruginosa PAK after 16 to 20 hrs by broth microdilution method in presence of 120 uM carbonyl cyanide m-chlorophenyl-hydrazone; method in brief: as §2
[33] = test system: Escherichia coli; test: Antimicrobial activity against gentamycin resistant Escherichia coli SNO301-1 harboring pEC1C carrying ampC, ampR from Enterobacter cloacae after 16 to 20 hrs by broth microdilution method; method in brief: as §4
[34] = test system: Pseudomonas aeruginosa; test: Antimicrobial activity against ampGh1 deficient Pseudomonas aeruginosa PAK after 16 to 20 hrs by broth microdilution method; method in brief: as §1
[35] = test system: Pseudomonas aeruginosa; test: Antimicrobial activity against ampGh1 deficient Pseudomonas aeruginosa PAO1 after 16 to 20 hrs by broth microdilution method; method in brief: as §1
[36] = test system: Pseudomonas aeruginosa; test: Antimicrobial activity against ampG, ampGh1 deficient Pseudomonas aeruginosa PAO1 after 16 to 20 hrs by broth microdilution method; method in brief: as §1
[37] = test system: Pseudomonas aeruginosa; test: Antimicrobial activity against ampG deficient Pseudomonas aeruginosa PAK harboring pZY0901 conferring resistance to gentamycin after 16 to 20 hrs by broth microdilution method in presence of 120 uM carbonyl cyanide m-chlorophenyl-hydrazone; method in brief: as §2
[38] = test system: Pseudomonas aeruginosa; test: Antimicrobial activity against ampGh1 deficient Pseudomonas aeruginosa PAO1 after 16 to 20 hrs by broth microdilution method in presence of 120 uM carbonyl cyanide m-chlorophenyl-hydrazone
Method in brief: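 Serial 2-fold dilutions of β-lactam in Mueller-Hinton broth with CCCP added from a 10 mM DMSO stock to 120 μM final; inoculum about 10^4 cells from cultures grown to OD600 0.5; MIC taken as lowest concentration preventing growth after 16 to 20 h at 37°C; triplicate.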

CO/N=C(\C(=O)N[C@@H]1C(=O)N2C(C(=O)O)=C(COC(C)=O)CS[C@H]12)c1csc(N)n1 [CEFOTAXIME]
MIC [1]: 8 µg/mL (≈ 17.6 µM)
MIC [2]: 8 µg/mL (≈ 17.6 µM)
MIC [3]: 128 µg/mL
MIC [4]: 4 µg/mL
MIC [5]: 64 µg/mL
MIC [6]: 8 µg/mL
MIC [7]: 4 µg/mL
MIC [8]: 256 µg/mL (≈ 562 µM)
MIC [9]: 8 µg/mL
MIC [10]: < 2 µg/mL
MIC [11]: 8 µg/mL (≈ 17.6 µM)
MIC [12]: 64 µg/mL (≈ 141 µM)
MIC [13]: 256 µg/mL (≈ 562 µM)
MIC [14]: 8 µg/mL
MIC [15]: 4 µg/mL
MIC [16]: 16 µg/mL (≈ 35.1 µM)
MIC [17]: 512 µg/mL (≈ 1120 µM)
MIC [18]: 8 µg/mL (≈ 17.6 µM)
MIC [19]: 4 µg/mL
MIC [20]: 4 µg/mL
MIC [21]: 4 µg/mL
MIC [22]: 512 µg/mL (≈ 1120 µM)
MIC [23]: 4 µg/mL (≈ 8.78 µM)
MIC [24]: 8 µg/mL (≈ 17.6 µM)
MIC [25]: 64 µg/mL
MIC [26]: 8 µg/mL (≈ 17.6 µM)
MIC [27]: 4 µg/mL (≈ 8.78 µM)
MIC [28]: 64 µg/mL
MIC [29]: 512 µg/mL (≈ 1120 µM)
MIC [30]: 4 µg/mL (≈ 8.78 µM)
MIC [31]: 4 µg/mL
MIC [32]: 4 µg/mL
MIC [33]: 32 µg/mL (≈ 70.3 µM)
MIC [34]: 8 µg/mL (≈ 17.6 µM)
MIC [35]: 16 µg/mL (≈ 35.1 µM)
MIC [36]: 8 µg/mL (≈ 17.6 µM)
MIC [37]: 256 µg/mL
MIC [38]: 8 µg/mL

CC(C)(O/N=C(\C(=O)N[C@@H]1C(=O)N2C(C(=O)[O-])=C(C[n+]3ccccc3)CS[C@H]12)c1csc(N)n1)C(=O)O [CEFTAZIDIME]
MIC [1]: 1 µg/mL (≈ 1.83 µM)
MIC [2]: 1 µg/mL (≈ 1.83 µM)
MIC [8]: 32 µg/mL (≈ 58.5 µM)
MIC [11]: 1 µg/mL (≈ 1.83 µM)
MIC [13]: 16 µg/mL (≈ 29.3 µM)
MIC [16]: 1 µg/mL (≈ 1.83 µM)
MIC [17]: 32 µg/mL (≈ 58.5 µM)
MIC [18]: 1 µg/mL (≈ 1.83 µM)
MIC [22]: 32 µg/mL (≈ 58.5 µM)
MIC [23]: 1 µg/mL (≈ 1.83 µM)
MIC [24]: 1 µg/mL (≈ 1.83 µM)
MIC [26]: 1 µg/mL (≈ 1.83 µM)
MIC [27]: 1 µg/mL (≈ 1.83 µM)
MIC [29]: 32 µg/mL (≈ 58.5 µM)
MIC [30]: 1 µg/mL (≈ 1.83 µM)
MIC [34]: 1 µg/mL (≈ 1.83 µM)
MIC [35]: 1 µg/mL (≈ 1.83 µM)
MIC [36]: 1 µg/mL (≈ 1.83 µM)
